Data set [1] has as its system MCF7. Briefly: Cytotoxicity against human MCF7 cells assessed as cell growth inhibition after 72 hrs by alamar blue assay. The class given is functional, cell-based. Conditions: MCF7, 72 h. (Alamar Blue is a resazurin reagent that responds to reducing activity.)
Data set [2] has as its system MDA-MB-231. Briefly: Cytotoxicity against human MDA-MB-231 cells assessed as cell growth inhibition after 72 hrs by alamar blue assay. The class given is functional, cell-based. The settings on record: MDA-MB-231, 72 h.
The test system of data set [3] is MDA-MB-231. Briefly: Cytotoxicity against human MDA-MB-231 cells assessed as cell growth inhibition at 25 uM after 72 hrs by alamar blue assay. The class given is functional, cell-based.
Data set [4] deals with MCF7. Briefly: Cytotoxicity against human MCF7 cells assessed as cell growth inhibition at 25 uM after 72 hrs by alamar blue assay. The class given is functional, cell-based. In short, it runs like this: (§1)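 MCF7 cells were seeded at 5000 per well. After 24 h they were exposed to 25 µM compound. Viability was read with AlamarBlue after a 4 h reagent incubation at 24, 48 and 72 h of treatment.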

The next data set has as its system BT-474. Briefly: Cytotoxicity against human BT474 cells assessed as cell growth inhibition after 72 hrs by alamar blue assay. The class given is functional, cell-based. The settings on record: BT-474, 72 h.
Data set [5] concerns the target Vascular endothelial growth factor receptor 1 (Homo sapiens) (UniProt P17948). Briefly: Inhibition of VEGFR1 in human MCF7 cells assessed as downregulation of protein expression after 48 hrs by Western blot method. The class given is cell-based. In short, it runs like this: (§2)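 MCF7 cells were seeded at 300,000 per 6 cm dish in RPMI + 10% FBS and grown 24 h. They were then treated in RPMI + 2% FBS for 48 h, harvested and immunoblotted at 40 µg protein per lane. Blots were probed with primary antibodies against VEGFR1 and β-actin.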
Background: In western blotting, separated proteins are transferred to a membrane and probed.

The test system of data set [6] is MCF7. Briefly: Effect on beta-actin protein expression in human MCF7 cells at 5 to 15 uM after 48 hrs by Western blot method. The class given is ADME, cell-based. The settings on record: mcf7, 48 h. In short, it runs like this:
as §2

The target in data set [7] is Vascular endothelial growth factor receptor 1 (Homo sapiens) (UniProt P17948). Briefly: Inhibition of VEGFR1 in human MCF7 cells assessed as downregulation of protein expression at 5 uM after 48 hrs by Western blot method relative to beta-actin. The class given is cell-based. In short, it runs like this: as §2
The target is the same in data set [8]. Briefly: Inhibition of VEGFR1 in human MCF7 cells assessed as downregulation of protein expression at 10 uM after 48 hrs by Western blot method relative to beta-actin. The class given is cell-based. In short, it runs like this:
as §2

Data set [9] has the same target. Briefly: Inhibition of VEGFR1 in human MCF7 cells assessed as downregulation of protein expression at 15 uM after 48 hrs by Western blot method relative to beta-actin. The class given is cell-based. In short, it runs like this: as §2
A further data set has as its system Ishikawa. In words: Cytotoxicity against human Ishikawa cells assessed as cell growth inhibition after 72 hrs by alamar blue assay. The class given is functional, cell-based.
In data set [10] the test system is MCF7. Briefly: Cytotoxicity against human MCF7 cells assessed as cell growth inhibition at 25 uM by alamar blue assay. The class given is functional, cell-based. Conditions: TDE = time-dependent effect. In short, it runs like this:
as §1

Data set [11] has as its system MCF7. Briefly: Effect on beta-actin protein expression in human MCF7 cells at 0.5 to 2 uM after 48 hrs by Western blot method. The class given is ADME, cell-based. Conditions: mcf7, 48 h. In short, it runs like this:
as §2

Data set [12] has as its target Vascular endothelial growth factor receptor 1 (Homo sapiens) (UniProt P17948). Briefly: Inhibition of VEGFR1 in human MCF7 cells assessed as downregulation of protein expression at 0.5 uM after 48 hrs by Western blot method relative to beta-actin. The class given is cell-based. An outline of the steps:
as §2

Data set [13] shares this target. In words: Inhibition of VEGFR1 in human MCF7 cells assessed as downregulation of protein expression at 1 uM after 48 hrs by Western blot method relative to beta-actin. The class given is cell-based. In short, it runs like this: as §2
For data set [14] the target is unchanged. In words: Inhibition of VEGFR1 in human MCF7 cells assessed as downregulation of protein expression at 2 uM after 48 hrs by Western blot method relative to beta-actin. The class given is cell-based. In short, it runs like this: as §2

The record followed here is ChEMBL document CHEMBL4118206, “Synthesis, characterization and cytotoxicity studies of 1,2,3-triazoles and 1,2,4-triazolo [1,5-a] pyrimidines in human breast cancer cells” (Bioorg Med Chem Lett, 2018).

Calls of active or inactive are those of the source. No cut-off for these calls is given here.

Sequence of Vascular endothelial growth factor receptor 1 (Homo sapiens) (P17948 whole entry): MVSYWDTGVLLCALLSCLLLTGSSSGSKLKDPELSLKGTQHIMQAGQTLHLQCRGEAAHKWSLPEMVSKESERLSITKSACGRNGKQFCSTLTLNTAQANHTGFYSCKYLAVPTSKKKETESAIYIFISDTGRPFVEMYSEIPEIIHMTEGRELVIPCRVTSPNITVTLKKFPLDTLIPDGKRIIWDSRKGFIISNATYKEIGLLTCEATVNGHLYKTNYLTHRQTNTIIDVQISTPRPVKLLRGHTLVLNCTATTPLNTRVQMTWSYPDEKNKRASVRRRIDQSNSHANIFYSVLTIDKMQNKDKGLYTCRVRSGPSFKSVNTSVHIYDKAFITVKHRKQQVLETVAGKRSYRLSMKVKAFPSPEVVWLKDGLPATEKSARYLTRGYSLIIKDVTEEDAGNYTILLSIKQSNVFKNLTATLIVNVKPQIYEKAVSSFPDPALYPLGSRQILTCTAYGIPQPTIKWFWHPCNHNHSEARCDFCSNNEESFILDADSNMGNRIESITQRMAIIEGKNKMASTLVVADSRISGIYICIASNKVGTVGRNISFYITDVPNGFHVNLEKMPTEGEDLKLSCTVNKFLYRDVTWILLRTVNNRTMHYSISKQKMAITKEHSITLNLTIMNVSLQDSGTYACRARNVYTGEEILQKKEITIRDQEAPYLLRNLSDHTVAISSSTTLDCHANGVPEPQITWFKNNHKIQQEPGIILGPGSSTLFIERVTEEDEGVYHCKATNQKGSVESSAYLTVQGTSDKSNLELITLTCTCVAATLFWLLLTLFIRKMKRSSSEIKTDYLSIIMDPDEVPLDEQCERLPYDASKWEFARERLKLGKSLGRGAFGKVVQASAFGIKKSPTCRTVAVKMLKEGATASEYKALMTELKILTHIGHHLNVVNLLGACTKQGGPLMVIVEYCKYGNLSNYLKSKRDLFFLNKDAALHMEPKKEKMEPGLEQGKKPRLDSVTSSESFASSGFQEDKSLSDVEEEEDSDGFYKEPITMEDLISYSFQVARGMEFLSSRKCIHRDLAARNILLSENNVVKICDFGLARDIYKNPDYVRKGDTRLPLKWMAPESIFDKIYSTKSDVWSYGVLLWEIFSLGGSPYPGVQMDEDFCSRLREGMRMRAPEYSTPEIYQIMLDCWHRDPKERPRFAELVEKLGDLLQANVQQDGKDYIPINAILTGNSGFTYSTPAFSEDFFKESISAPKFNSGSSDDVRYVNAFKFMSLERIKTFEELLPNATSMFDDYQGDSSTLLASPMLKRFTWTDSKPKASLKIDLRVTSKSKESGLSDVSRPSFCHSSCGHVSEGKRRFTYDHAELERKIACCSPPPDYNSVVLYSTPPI

`N#Cc1cncc(-c2ccc(-n3cc(-c4ccccc4)nn3)cc2)c1`: the IC50 (in general, the concentration at which inhibition is half-maximal) in the data set with MCF7 [1] was under 50 µM.

For `Fc1ccc(-c2ccn3ncnc3n2)cn1`, the IC50 with MCF7 [1] and with MDA-MB-231 [2] was over 100 µM in each case. For the same compound, the “growth inhibition (GI)” value with MDA-MB-231 [3] and in the data set with MCF7 [4] was “inactive” each time.

As to `c1ccc(-c2ccn3ncnc3n2)cc1`, the IC50 was 3.91 µM with MCF7 [1] and over 100 µM with MDA-MB-231 [2]. Also, the “growth inhibition (GI)” value in the data set on MDA-MB-231 [3] was “inactive”.

With `c1ccc(-c2ccc(-n3cc(-c4ccccc4)nn3)cc2)cc1`, the concentration for half-maximal inhibition (IC50) in the data set on MCF7 [1] is under 50 µM.

Take `Fc1ccc(Cl)cc1-c1ccc(-n2cc(-c3ccccc3)nn2)cc1`: the IC50 with MCF7 [1] was under 50 µM.

Turning to `CS(=O)(=O)c1cccc(-c2ccc(-n3cc(-c4ccccc4)nn3)cc2)c1`, the IC50 in the data set with MCF7 [1] was under 50 µM.

With `CCOc1cc(F)ccc1-c1ccn2ncnc2n1`, the IC50 in the data set on MCF7 [1] was 93.8 µM; with MDA-MB-231 [2], 50.3 µM. In addition, the “growth inhibition (GI)” value in the data set with MDA-MB-231 [3] and in the data set on MCF7 [4] was “inactive” throughout.

For the compound `COc1ccc(F)cc1-c1ccc(-n2cc(-c3ccccc3)nn2)cc1`, the IC50 in the data set on MCF7 [1] was under 50 µM.

As to `N#Cc1cncc(-c2ccn3ncnc3n2)c1`, in the data set on MDA-MB-231 [2], the IC50 is over 100 µM. Also, the “growth inhibition (GI)” value in the data set on MDA-MB-231 [3] and in the data set on MCF7 [4] was “inactive” each time.

With `Clc1ccccc1-c1ccn2ncnc2n1`, the IC50 in the data set with MCF7 [1] and in the data set on MDA-MB-231 [2] was over 100 µM each time. The “growth inhibition (GI)” value in the data set on MDA-MB-231 [3] and in the data set with MCF7 [4] was “inactive” each time.

As to `Fc1ccc(Cl)cc1-c1ccn2ncnc2n1`, in the data set with MDA-MB-231 [2], the IC50 was over 100 µM. Also, the “growth inhibition (GI)” value in the data set on MDA-MB-231 [3] and with MCF7 [4] was “inactive” in each case.

In the case of `Clc1ccccc1-c1ccccc1-c1ccn2ncnc2n1`, the IC50 in the data set on MCF7 [1] and in the data set on MDA-MB-231 [2] was over 100 µM each time. Besides, the “growth inhibition (GI)” value in the data set on MDA-MB-231 [3] and in the data set on MCF7 [4] was “inactive” each time.

With `COc1ccc(F)cc1-c1ccn2ncnc2n1`, the IC50 with MCF7 [1] and in the data set with MDA-MB-231 [2] was over 100 µM in each case. Moreover, the “growth inhibition (GI)” value with MDA-MB-231 [3] and with MCF7 [4] was “inactive” throughout.

As for `Clc1ccccc1-c1ccc(-n2cc(-c3ccccc3)nn2)cc1`, the IC50 in the data set with MCF7 [1] was under 50 µM.

In the case of `c1ccc(-c2cn(-c3ccc(-c4cc5ccccc5s4)cc3)nn2)cc1`, the IC50 with MCF7 [1] is 14.4 µM; in the data set on BT-474 it was under 50 µM. Further, in [5], the inhibition result was “Dose-dependent effect”. In addition, in the data set with MCF7 [6], the Activity entry is on record as “Non-Toxic”. Besides, the fold change (FC) in data set [7] was found to be 0.8; in data set [8], 0.7; in [9] it was 0.63.

As to `Cc1ccccc1-c1ccc(-n2cc(-c3ccccc3)nn2)cc1`, in the data set with MCF7 [1], the IC50 was under 50 µM.

Consider `CCOc1cc(F)ccc1-c1ccc(-n2cc(-c3ccccc3)nn2)cc1`, for which the IC50 in the data set on Ishikawa came to 1.97 µM; with MCF7 [1] it was 1.69 µM; with BT-474, 4.08 µM; in the data set with MDA-MB-231 [2] it was 4.81 µM. Also, the “growth inhibition (GI)” value in the data set on MCF7 [10] is “Tde”. Besides, the inhibition entry in data set [5] is “Dose-dependent effect”. Besides, the Activity entry in the data set with MCF7 [11] is on record as “Non-Toxic”. The values for the fold change (FC) in data set [12], in [13] and in data set [14] were 0.8, 0.29 and 0.54, respectively.
